In ChEMBL document CHEMBL3808334, “Synthesis and in vitro evaluation of novel triazine analogues as anticancer agents and their interaction studies with bovine serum albumin” (Eur J Med Chem, 2016):

Legend:
Format in all cases: functional
[1] = tested on: KM12; assay: Growth inhibition of human KM12 cells assessed as cell growth at 10^-4 M incubated for 48 hrs by sulforhodamine B assay; conditions: KM12, 48 h, read-out: Activity
[2] = tested on: T47D; assay: Growth inhibition of human T47D cells assessed as cell growth at 10 uM incubated for 48 hrs by sulforhodamine B assay; conditions: read-out: Activity
[3] = Growth inhibition of human PC3 cells assessed as cell growth at 10^-4 M incubated for 48 hrs by sulforhodamine B assay; conditions: PC-3, 48 h, read-out: Activity
[4] = Growth inhibition of human OVCAR5 cells assessed as cell growth at 10^-7 M incubated for 48 hrs by sulforhodamine B assay; conditions: OVCAR-5, 48 h, read-out: Activity
[5] = tested on: MDA-MB-468; assay: Growth inhibition of human MDA-MB-468 cells assessed as cell growth at 10^-5 M incubated for 48 hrs by sulforhodamine B assay; conditions: MDA-MB-468, 48 h, read-out: Activity
[6] = Growth inhibition of human OVCAR3 cells assessed as cell growth at 10 uM incubated for 48 hrs by sulforhodamine B assay; conditions: OVCAR-3, 48 h, read-out: Activity
[7] = Growth inhibition of human OVCAR3 cells assessed as cell growth at 10^-8 M incubated for 48 hrs by sulforhodamine B assay; conditions: OVCAR-3, 48 h, read-out: Activity
[8] = tested on: MDA-MB-231; assay: Growth inhibition of human MDA-MB-231 cells assessed as cell growth at 10^-5 M incubated for 48 hrs by sulforhodamine B assay; conditions: MDA-MB-231, 48 h, read-out: Activity
[9] = tested on: NCI-H460; assay: Growth inhibition of human NCI-H460 cells incubated for 48 hrs by sulforhodamine B assay; conditions: NCI-H460, 48 h
Outline: (§1)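 Cells were plated at 5,000–40,000 per well according to doubling time and preincubated 24 h at 37 °C in 5% CO2; time-zero plates were then TCA-fixed. Five concentrations (10-fold or ½-log dilutions, DMSO stock) were incubated 48 h. Cells were TCA-fixed, stained with 0.4% SRB and read at 515 nm. GI50 was taken where [(Ti−Tz)/(C−Tz)]×100 = 50.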

[10] = Growth inhibition of human melanoma cells incubated for 48 hrs by sulforhodamine B assay; conditions: Melanoma cell; for CC50: read-out: LC50 (the source's name)
[11] = Growth inhibition of human SF539 cells incubated for 48 hrs by sulforhodamine B assay; conditions: SF-539, 48 h; outline: as §1
[12] = tested on: MDA-MB-231; assay: Growth inhibition of human MDA-MB-231 cells assessed as cell growth at 10^-4 M incubated for 48 hrs by sulforhodamine B assay; conditions: MDA-MB-231, 48 h, read-out: Activity
[13] = Growth inhibition of human Hs 578T cells assessed as cell growth at 10^-5 M incubated for 48 hrs by sulforhodamine B assay; conditions: read-out: Activity
[14] = Growth inhibition of human MOLT4 cells assessed as cell growth at 10 uM incubated for 48 hrs by sulforhodamine B assay; conditions: MOLT-4, 48 h, read-out: Activity
[15] = Growth inhibition of human RXF393 cells assessed as cell growth at 10^-4 M incubated for 48 hrs by sulforhodamine B assay; conditions: RXF 393, 48 h, read-out: Activity
[16] = Growth inhibition of human Caki1 cells assessed as cell growth at 10^-6 M incubated for 48 hrs by sulforhodamine B assay; conditions: CAKI-1, 48 h, read-out: Activity
Outline: (§2)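 Cells seeded at 5,000–40,000/well according to doubling time and preincubated 24 h at 37 °C, 5% CO2. Time-zero plates were TCA-fixed. DMSO concentrate was diluted in medium with 50 µg/ml gentamicin to give five concentrations (10-fold or ½ log steps), then exposed 48 h. Cells were TCA-fixed, stained with 0.4% SRB and read at 515 nm. Percent growth was taken against time-zero and control; GI50, TGI and LC50 derived.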

[17] = tested on: T47D; assay: Growth inhibition of human T47D cells assessed as cell growth at 10^-4 M incubated for 48 hrs by sulforhodamine B assay; conditions: read-out: Activity
[18] = tested on: NCI/ADR-RES; assay: Growth inhibition of human NCI/ADR-RES cells assessed as cell growth at 10^-8 M incubated for 48 hrs by sulforhodamine B assay; conditions: read-out: Activity
[19] = tested on: SK-MEL-5; assay: Growth inhibition of human SK-MEL-5 cells assessed as cell growth at 10^-6 M incubated for 48 hrs by sulforhodamine B assay; conditions: SK-MEL-5, 48 h, read-out: Activity
[20] = tested on: SK-MEL-28; assay: Growth inhibition of human SK-MEL-28 cells assessed as cell growth at 10^-5 M incubated for 48 hrs by sulforhodamine B assay; conditions: SK-MEL-28, 48 h, read-out: Activity
[21] = tested on: SK-MEL-28; assay: Growth inhibition of human SK-MEL-28 cells incubated for 48 hrs by sulforhodamine B assay; conditions: SK-MEL-28, 48 h; outline: as §1
[22] = Growth inhibition of human HCT116 cells assessed as cell growth at 10^-8 M incubated for 48 hrs by sulforhodamine B assay; conditions: HCT-116, 48 h, read-out: Activity; outline: as §2
[23] = tested on: 786-0; assay: Growth inhibition of human 786-0 cells incubated for 48 hrs by sulforhodamine B assay; conditions: 786-0, 48 h
Outline: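 Five-dose assay: five concentrations from 10-fold or ½-log serial dilutions. Cells are plated at 5,000–40,000 per well according to doubling time, grown 24 h, then exposed 48 h at 37 °C, 5% CO₂. Fixed with cold 50% TCA (final addition) for 60 min at 4 °C and stained with 0.4% SRB in 1% acetic acid. Bound dye is solubilized in 10 mM Tris base and read at 515 nm. GI₅₀ is where [(Ti−Tz)/(C−Tz)]×100 = 50, with a time-zero plate as Tz.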

[24] = tested on: NCI-H23; assay: Growth inhibition of human NCI-H23 cells assessed as cell growth at 10^-8 M incubated for 48 hrs by sulforhodamine B assay; conditions: NCI-H23, 48 h, read-out: Activity
[25] = Growth inhibition of human SW620 cells assessed as cell growth at 10^-7 M incubated for 48 hrs by sulforhodamine B assay; conditions: SW-620, 48 h, read-out: Activity
[26] = Growth inhibition of human SNB19 cells assessed as cell growth at 10^-5 M incubated for 48 hrs by sulforhodamine B assay; conditions: SNB-19, 48 h, read-out: Activity
[27] = Growth inhibition of human OVCAR4 cells assessed as cell growth at 10^-5 M incubated for 48 hrs by sulforhodamine B assay; conditions: OVCAR-4, 48 h, read-out: Activity
[28] = read-out: LC50 (the source's name)
[29] = read-out: pLC50 (the source's name) (converted)

`c1ccc(-c2nc(Nc3ccc(-c4nc5ccccc5[nH]4)cc3)nc(N3CCOCC3)n2)cc1` showed a growth at 100 µM [1] of -86%, a growth at 10 µM [2] of -62.3% and a growth at 100 µM [3] of -82%. For the same compound, the growth at 0.1 µM [4] was 99%, the growth at 10 µM [5] was -57% and the growth at 10 µM [6] was -73.4%. For the same compound, the growth at 0.01 µM [7] was 105%, the growth at 10 µM [8] was -53% and the GI50 ([9]; read-out: GI50) was 0.822 µM. It also gave a CC50 [9, 28] of 6.67 µM, a TGI ([9]; read-out: TGI) of 2.46 µM and a GI50 ([9]; read-out: pGI50 (converted)) of 0.813 µM. For the same compound, the CC50 [9, 29] was 6.61 µM, the TGI ([9]; read-out: pTGI (converted)) was 2.45 µM and the GI50 [10] was 1.56 µM. For the same compound, the TGI [10] was 3.18 µM, the CC50 [10] was 6.52 µM and the GI50 ([11]; read-out: GI50) was 1.42 µM. The CC50 [11, 28] was 6.09 µM, the TGI ([11]; read-out: TGI) was 2.94 µM and the GI50 ([11]; read-out: pGI50 (converted)) was 1.41 µM. It also gave a CC50 [11, 29] of 6.03 µM, a TGI ([11]; read-out: pTGI (converted)) of 2.95 µM and a growth at 100 µM [12] of -60%. It also gave a growth at 10 µM [13] of -22%, a growth at 10 µM [14] of -37.8% and a growth at 100 µM [15] of -61%. The growth at 1 µM [16] was 68%, the growth at 100 µM [17] was -56% and the growth at 0.01 µM [18] was 95%. It also gave a growth at 1 µM [19] of 92%, a growth at 10 µM [20] of -86% and a GI50 ([21]; read-out: GI50) of 1.56 µM. The CC50 [21, 28] was 6.12 µM, the TGI ([21]; read-out: TGI) was 3.09 µM and the GI50 ([21]; read-out: pGI50 (converted)) was 1.55 µM. The CC50 [21, 29] was 6.17 µM, the TGI ([21]; read-out: pTGI (converted)) was 3.09 µM and the growth at 0.01 µM [22] was 99%. For the same compound, the GI50 ([23]; read-out: GI50) was 0.257 µM, the CC50 [23, 28] was 4.06 µM and the TGI ([23]; read-out: TGI) was 1.25 µM. The GI50 ([23]; read-out: pGI50 (converted)) was 0.257 µM, the CC50 [23, 29] was 4.07 µM and the TGI ([23]; read-out: pTGI (converted)) was 1.26 µM. It also gave a growth at 0.01 µM [24] of 95%, a growth at 0.1 µM [25] of 92% and a growth at 10 µM [26] of -53%. For the same compound, the growth at 10 µM [27] was -97%.
`Fc1ccc(-c2nc(Nc3ccc(-c4nc5ccccc5[nH]4)cc3)nc(N3CCOCC3)n2)cc1` gave a growth at 100 µM [1] of -37%, a growth at 10 µM [2] of 16.1% and a growth at 100 µM [3] of -6%. It also gave a growth at 0.1 µM [4] of 83%, a growth at 10 µM [5] of -14% and a growth at 10 µM [6] of 5.15%. For the same compound, the growth at 0.01 µM [7] was 102%, the growth at 10 µM [8] was -35% and the GI50 ([9]; read-out: GI50) was 2.48 µM. The CC50 [9, 28] was > 100 µM, the TGI ([9]; read-out: TGI) was 6.51 µM and the GI50 ([9]; read-out: pGI50 (converted)) was 2.45 µM. For the same compound, the CC50 [9, 29] was > 100 µM, the TGI ([9]; read-out: pTGI (converted)) was 6.46 µM and the GI50 [10] was 1.91 µM. It also gave a TGI [10] of 4.04 µM, a CC50 [10] of 7.43 µM and a GI50 ([11]; read-out: GI50) of 1.63 µM. For the same compound, the CC50 [11, 28] was 8.47 µM, the TGI ([11]; read-out: TGI) was 3.72 µM and the GI50 ([11]; read-out: pGI50 (converted)) was 1.62 µM. It also gave a CC50 [11, 29] of 8.51 µM, a TGI ([11]; read-out: pTGI (converted)) of 3.72 µM and a growth at 100 µM [12] of -33%. It also gave a growth at 10 µM [13] of -13%, a growth at 10 µM [14] of 1.78% and a growth at 100 µM [15] of -35%. For the same compound, the growth at 1 µM [16] was 87%, the growth at 100 µM [17] was -44% and the growth at 0.01 µM [18] was 98%. For the same compound, the growth at 1 µM [19] was 97%, the growth at 10 µM [20] was -49% and the GI50 ([21]; read-out: GI50) was 1.8 µM. For the same compound, the CC50 [21, 28] was > 100 µM, the TGI ([21]; read-out: TGI) was 4.28 µM and the GI50 ([21]; read-out: pGI50 (converted)) was 1.78 µM. For the same compound, the CC50 [21, 29] was > 100 µM, the TGI ([21]; read-out: pTGI (converted)) was 4.27 µM and the growth at 0.01 µM [22] was 90%. For the same compound, the GI50 ([23]; read-out: GI50) was 1.44 µM, the CC50 [23, 28] was 7.24 µM and the TGI ([23]; read-out: TGI) was 3.23 µM. For the same compound, the GI50 ([23]; read-out: pGI50 (converted)) was 1.45 µM, the CC50 [23, 29] was 7.24 µM and the TGI ([23]; read-out: pTGI (converted)) was 3.24 µM. The growth at 0.01 µM [24] was 94%, the growth at 0.1 µM [25] was 100% and the growth at 10 µM [26] was 15%. The growth at 10 µM [27] was 3%.
